The source of these data is ChEMBL document CHEMBL2163247, “Multitargeted drug development: Discovery and profiling of dihydroxy substituted 1-aza-9-oxafluorenes as lead compounds targeting Alzheimer disease relevant kinases” (Bioorg Med Chem Lett, 2012).

The target of data set [1] is Glycogen synthase kinase-3 beta (Homo sapiens, UniProt P49841). Put plainly: Inhibition of GSK3beta. In a few lines: (§1)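 Ki values were calculated from measured IC50 values of kinase inhibition.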
Data set [2] concerns the target Cyclin-dependent kinase 2/cyclin E (Homo sapiens, UniProt P24941). Put plainly: Inhibition of CDK2/Cyclin E. It counts as protein-complex assay. The essentials:
as §1

In data set [3] the target is Cyclin-dependent kinase 1/cyclin B1 (Homo sapiens, UniProt P06493). Put plainly: Inhibition of CDK1/Cyclin B. It counts as protein-complex assay. In a few lines:
as §1

Data set [4] deals with Cyclin-dependent kinase 5/CDK5 activator 1 (Homo sapiens, UniProt Q00535). Nature of the data set: Inhibition of CDK5/p25. It counts as protein-complex assay. The essentials: as §1
Sequence of Cyclin-dependent kinase 5/CDK5 activator 1 (Q00535 whole entry): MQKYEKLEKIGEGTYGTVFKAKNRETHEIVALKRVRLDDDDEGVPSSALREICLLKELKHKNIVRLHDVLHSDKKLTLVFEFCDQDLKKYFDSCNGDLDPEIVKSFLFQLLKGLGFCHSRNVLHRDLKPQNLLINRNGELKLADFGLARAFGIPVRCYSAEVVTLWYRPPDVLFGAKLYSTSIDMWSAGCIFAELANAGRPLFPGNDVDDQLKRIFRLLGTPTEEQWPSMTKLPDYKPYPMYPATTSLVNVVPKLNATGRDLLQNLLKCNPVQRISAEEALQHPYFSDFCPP
Sequence of Cyclin-dependent kinase 5/CDK5 activator 1 (Q15078 whole entry, further chain): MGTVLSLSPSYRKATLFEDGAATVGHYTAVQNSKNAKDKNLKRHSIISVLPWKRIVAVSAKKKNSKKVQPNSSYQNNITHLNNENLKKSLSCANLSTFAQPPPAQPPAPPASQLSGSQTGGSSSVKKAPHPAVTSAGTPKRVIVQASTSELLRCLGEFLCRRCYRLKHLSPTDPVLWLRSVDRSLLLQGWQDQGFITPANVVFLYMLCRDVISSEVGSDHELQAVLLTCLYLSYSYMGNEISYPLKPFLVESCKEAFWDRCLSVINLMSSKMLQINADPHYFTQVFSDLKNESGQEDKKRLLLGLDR
A short description of data set [5]: Inhibition of CDK4/Cyclin D. In a few lines:
as §1

Data set [6] concerns the target T1, Protein kinase C epsilon type (Homo sapiens, UniProt Q02156).
T1 sequence (Q02156 whole entry): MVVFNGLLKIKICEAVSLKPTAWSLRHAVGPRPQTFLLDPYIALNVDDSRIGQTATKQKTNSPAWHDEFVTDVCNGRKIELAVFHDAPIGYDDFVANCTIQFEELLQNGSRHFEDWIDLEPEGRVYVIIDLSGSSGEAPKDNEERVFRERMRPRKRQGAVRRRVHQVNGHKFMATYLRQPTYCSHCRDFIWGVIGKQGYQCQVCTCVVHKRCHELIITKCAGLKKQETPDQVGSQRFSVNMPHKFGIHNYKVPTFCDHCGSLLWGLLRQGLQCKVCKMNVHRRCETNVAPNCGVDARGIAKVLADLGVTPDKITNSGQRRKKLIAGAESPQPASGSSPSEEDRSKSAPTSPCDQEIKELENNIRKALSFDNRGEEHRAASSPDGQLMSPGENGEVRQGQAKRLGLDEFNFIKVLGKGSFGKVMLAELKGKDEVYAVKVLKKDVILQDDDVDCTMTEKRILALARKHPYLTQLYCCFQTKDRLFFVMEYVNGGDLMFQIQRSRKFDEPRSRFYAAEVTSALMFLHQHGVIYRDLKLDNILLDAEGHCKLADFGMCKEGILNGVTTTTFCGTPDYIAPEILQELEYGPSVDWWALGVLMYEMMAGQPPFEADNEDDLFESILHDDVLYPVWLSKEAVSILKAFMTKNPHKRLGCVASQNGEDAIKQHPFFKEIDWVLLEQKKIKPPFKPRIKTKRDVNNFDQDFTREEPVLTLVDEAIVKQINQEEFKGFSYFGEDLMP
Nature of the data set: Inhibition of PKCepsilon.

Data set [7] addresses Glycogen synthase kinase-3 beta (Mus musculus) (UniProt Q9WV60). Put plainly: Inhibition of GSK3beta-mediated Tau S202/T205 phosphorylation in mouse N2A cells at 2.6 to 24 uM after 16 hrs by immunoblot analysis. It counts as cell-based. The essentials: (§2)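 Mouse N2A cells stably transfected with a 3-repeat tau construct were grown 24 h in DMEM/HAMs F-12 (pH 7.4), 5% FBS, 2 mM L-glutamine and gentamicin (37 °C, 5% CO2). They were then exposed 16 h to inhibitor diluted from a 25 mM DMSO stock (final DMSO ≤0.4%, also in controls). Lysate proteins were run on 8% SDS–PAGE, blotted to PVDF, and probed for phospho-Ser202/Thr205 tau.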
For orientation: Immunoblotting shows a protein as a band on a membrane.

Data set [8] concerns N2a. Put plainly: Cytotoxicity against mouse N2A cells up to 90 uM by MTT assay. It counts as cell-based. The essentials:
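N2A cells were treated at up to 90 µM. MTT was added in triplicate to a final 1 mg/mL for 2 h. Medium was removed, formazan taken up in DMSO plus glycine buffer (0.1 M glycine, pH 10.5, 0.1 M NaCl), and absorbance read at 550 nm. Cells lysed with 1% Triton X-100 set 100% death; untreated cells served as reference.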
Background: Tetrazolium dyes change colour on reduction, which living cells bring about.

The target of data set [9] is Protein kinase C gamma type (Homo sapiens, UniProt P05129). Put plainly: Inhibition of PKCgamma.
In another data set the target is Wee1-like protein kinase (Homo sapiens, UniProt P30291). Put plainly: Inhibition of WEE1.
For data set [10], the system named is N2a. Put plainly: Cytotoxicity against mouse N2A cells up to 90 uM by LDH assay. It counts as cell-based. The essentials:
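Membrane integrity in N2A cells was read as extracellular lactate dehydrogenase activity, at compound concentrations up to 90 µM. Absorbance was read at 492 nm 20 min after adding the reagent mixture and compared with compound-free cells.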

The next data set has as its target CDK6/cyclin D1 (Homo sapiens, UniProt Q00534). Put plainly: Inhibition of CDK6/Cyclin D1. It counts as protein-complex assay.
Data set [11] has as its target Cdk5-Cdk5r1 complex (Mus musculus) (UniProt P49615+P61809). Put plainly: Inhibition of CDK5/p25-mediated Tau S202/T205 phosphorylation in mouse N2A cells at 2.6 to 24 uM after 16 hrs by immunoblot analysis. It counts as cell-based. In a few lines:
as §2

The next data set deals with Angiopoietin-1 receptor (Homo sapiens, UniProt Q02763). Put plainly: Inhibition of TIE2.
Sequence of Angiopoietin-1 receptor (Q02763 whole entry): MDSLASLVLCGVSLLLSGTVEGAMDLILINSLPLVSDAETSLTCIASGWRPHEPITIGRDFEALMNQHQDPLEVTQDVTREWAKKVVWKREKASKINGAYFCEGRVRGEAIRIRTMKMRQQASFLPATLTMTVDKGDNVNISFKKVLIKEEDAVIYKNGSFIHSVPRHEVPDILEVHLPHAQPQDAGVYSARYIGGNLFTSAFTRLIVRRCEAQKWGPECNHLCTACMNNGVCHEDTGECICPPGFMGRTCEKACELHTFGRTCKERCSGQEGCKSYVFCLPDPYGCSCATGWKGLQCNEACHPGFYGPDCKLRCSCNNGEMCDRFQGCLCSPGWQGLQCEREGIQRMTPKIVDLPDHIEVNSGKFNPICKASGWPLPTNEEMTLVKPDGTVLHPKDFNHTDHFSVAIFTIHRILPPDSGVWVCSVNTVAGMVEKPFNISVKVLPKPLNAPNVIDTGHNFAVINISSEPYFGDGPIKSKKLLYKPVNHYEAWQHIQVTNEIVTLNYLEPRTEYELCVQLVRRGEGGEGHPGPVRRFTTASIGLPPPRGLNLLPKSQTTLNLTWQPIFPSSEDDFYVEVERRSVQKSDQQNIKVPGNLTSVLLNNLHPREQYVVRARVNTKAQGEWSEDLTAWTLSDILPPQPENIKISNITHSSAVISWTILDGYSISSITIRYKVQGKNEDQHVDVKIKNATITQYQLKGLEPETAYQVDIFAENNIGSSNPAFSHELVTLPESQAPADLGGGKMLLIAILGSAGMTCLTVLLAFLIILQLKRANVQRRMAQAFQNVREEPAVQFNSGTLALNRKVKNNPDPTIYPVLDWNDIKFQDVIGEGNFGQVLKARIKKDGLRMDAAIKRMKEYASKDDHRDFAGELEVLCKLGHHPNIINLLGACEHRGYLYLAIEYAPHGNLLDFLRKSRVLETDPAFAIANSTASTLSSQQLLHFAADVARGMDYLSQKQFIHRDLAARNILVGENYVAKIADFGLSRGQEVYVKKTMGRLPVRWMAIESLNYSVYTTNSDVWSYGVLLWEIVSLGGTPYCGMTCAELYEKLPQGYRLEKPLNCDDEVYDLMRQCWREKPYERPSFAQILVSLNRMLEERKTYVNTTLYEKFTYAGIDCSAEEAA
Data set [12] deals with Vascular endothelial growth factor receptor 2 (Homo sapiens, UniProt P35968). Nature of the data set: Inhibition of VEGFR2.
Data set [13] has as its target Receptor tyrosine-protein kinase erbB-2 (Homo sapiens, UniProt P04626). Nature of the data set: Inhibition of ERBB2.
In data set [14] the target is Protein kinase C alpha type (Homo sapiens, UniProt P17252). Put plainly: Inhibition of PKCalpha.
Data set [15] addresses Casein kinase I isoform alpha (Homo sapiens, UniProt P48729). Put plainly: Inhibition of Ck1alpha1.
For data set [16], the target named is T2, Protein kinase C iota type (Homo sapiens, UniProt P41743).
T2 sequence (P41743 whole entry): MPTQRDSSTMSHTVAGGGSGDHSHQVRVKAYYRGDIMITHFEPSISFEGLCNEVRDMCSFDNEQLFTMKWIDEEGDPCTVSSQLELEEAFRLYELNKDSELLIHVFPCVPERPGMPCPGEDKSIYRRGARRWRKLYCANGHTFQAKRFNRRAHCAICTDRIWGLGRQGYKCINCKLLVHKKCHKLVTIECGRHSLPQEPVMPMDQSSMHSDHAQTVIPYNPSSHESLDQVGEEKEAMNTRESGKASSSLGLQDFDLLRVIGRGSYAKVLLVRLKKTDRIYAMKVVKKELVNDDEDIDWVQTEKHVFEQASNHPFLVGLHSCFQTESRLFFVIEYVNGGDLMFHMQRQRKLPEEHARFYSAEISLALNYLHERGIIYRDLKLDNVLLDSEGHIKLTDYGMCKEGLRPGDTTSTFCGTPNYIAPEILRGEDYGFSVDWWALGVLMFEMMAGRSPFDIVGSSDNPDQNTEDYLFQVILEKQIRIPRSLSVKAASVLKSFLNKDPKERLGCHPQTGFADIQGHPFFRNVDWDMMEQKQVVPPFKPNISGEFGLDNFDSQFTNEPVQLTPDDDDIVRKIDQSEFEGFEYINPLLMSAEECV
Nature of the data set: Inhibition of PKCiota.

Molecules are shown by their SMILES. Calls of active or inactive are those of the source. No cut-off for these calls is given here. Bounds are passed on as bounds.

Sequence of Glycogen synthase kinase-3 beta (P49841 whole entry): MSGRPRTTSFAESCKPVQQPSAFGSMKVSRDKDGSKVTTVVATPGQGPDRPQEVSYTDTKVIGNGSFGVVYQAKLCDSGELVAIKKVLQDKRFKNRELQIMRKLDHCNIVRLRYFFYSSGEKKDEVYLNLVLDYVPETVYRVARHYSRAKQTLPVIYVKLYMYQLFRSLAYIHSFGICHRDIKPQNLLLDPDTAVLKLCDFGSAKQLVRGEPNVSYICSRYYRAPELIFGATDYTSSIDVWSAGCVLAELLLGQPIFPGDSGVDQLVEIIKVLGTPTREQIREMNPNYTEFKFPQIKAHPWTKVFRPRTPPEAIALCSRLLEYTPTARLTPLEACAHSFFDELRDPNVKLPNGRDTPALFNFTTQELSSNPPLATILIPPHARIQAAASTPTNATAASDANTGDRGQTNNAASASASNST
Sequence of Cyclin-dependent kinase 1/cyclin B1 (P06493 whole entry): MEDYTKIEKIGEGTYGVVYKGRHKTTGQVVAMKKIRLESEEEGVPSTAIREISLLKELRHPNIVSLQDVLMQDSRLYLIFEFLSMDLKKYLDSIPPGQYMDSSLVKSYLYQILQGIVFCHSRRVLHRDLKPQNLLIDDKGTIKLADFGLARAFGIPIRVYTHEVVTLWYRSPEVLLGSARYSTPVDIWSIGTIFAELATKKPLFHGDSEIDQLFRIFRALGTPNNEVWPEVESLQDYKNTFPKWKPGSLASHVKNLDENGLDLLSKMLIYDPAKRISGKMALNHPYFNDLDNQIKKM
Sequence of Cyclin-dependent kinase 1/cyclin B1 (P14635 whole entry, further chain): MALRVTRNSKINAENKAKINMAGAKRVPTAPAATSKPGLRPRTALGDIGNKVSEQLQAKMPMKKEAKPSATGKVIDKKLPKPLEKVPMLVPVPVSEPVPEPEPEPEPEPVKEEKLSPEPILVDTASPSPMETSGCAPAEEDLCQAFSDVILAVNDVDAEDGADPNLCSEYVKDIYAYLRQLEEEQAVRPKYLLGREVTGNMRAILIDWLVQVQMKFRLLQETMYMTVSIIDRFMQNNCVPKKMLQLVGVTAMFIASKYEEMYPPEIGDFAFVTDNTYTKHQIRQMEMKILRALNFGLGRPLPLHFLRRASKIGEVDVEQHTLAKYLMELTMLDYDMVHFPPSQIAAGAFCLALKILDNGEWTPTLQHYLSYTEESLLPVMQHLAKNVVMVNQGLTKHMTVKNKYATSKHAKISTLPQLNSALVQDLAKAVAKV
Sequence of Glycogen synthase kinase-3 beta (Mus musculus) (Q9WV60 whole entry, looked up): as the sequence (P49841 whole entry) above, with T390P, T392A, A400T, T402A counted along it
Sequence of CDK6/cyclin D1 (P24385 whole entry): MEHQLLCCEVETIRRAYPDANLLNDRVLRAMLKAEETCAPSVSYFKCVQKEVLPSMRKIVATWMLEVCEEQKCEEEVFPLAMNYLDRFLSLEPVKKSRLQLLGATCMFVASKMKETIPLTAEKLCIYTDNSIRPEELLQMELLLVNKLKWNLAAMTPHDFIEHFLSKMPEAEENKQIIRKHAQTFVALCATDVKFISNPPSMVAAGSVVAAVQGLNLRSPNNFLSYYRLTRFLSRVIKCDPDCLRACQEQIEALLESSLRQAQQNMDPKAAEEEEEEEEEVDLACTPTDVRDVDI
Sequence of CDK6/cyclin D1 (Q00534 whole entry): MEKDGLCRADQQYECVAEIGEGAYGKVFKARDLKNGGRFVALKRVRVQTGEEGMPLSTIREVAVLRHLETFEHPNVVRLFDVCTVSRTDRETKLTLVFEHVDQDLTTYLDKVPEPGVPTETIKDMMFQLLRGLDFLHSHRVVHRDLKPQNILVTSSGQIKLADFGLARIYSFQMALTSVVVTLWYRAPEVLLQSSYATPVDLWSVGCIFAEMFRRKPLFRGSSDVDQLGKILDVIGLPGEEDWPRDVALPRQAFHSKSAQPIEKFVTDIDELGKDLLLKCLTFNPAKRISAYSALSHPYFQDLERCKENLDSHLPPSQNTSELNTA
Sequence of Casein kinase I isoform alpha (P48729 whole entry, canonical isoform): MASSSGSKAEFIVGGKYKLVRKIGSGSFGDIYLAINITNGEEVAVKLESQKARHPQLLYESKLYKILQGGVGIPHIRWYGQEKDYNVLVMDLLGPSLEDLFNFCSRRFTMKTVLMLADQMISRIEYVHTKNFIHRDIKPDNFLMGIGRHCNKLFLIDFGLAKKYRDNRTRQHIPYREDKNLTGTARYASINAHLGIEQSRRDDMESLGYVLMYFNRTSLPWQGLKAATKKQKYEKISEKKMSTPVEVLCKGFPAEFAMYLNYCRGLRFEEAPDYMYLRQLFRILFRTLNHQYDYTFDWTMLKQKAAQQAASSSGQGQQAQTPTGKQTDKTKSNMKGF

In general, Ki refers to the equilibrium dissociation constant of an inhibitor or competing ligand from its target. The low end stands for tighter binding, the high end for weaker binding. With `COc1ccc2oc3ncc(OC)c(-c4ccccc4)c3c2c1`, the Ki in data set [1], in data set [2], in data set [3], in data set [4] and in data set [5] was > 1000 µM each time.

Turning to `Oc1ccc2oc3ncc(O)c(-c4ccccc4)c3c2c1`, the Ki is > 1000 µM in [6]; 0.02 µM in data set [1]; > 1000 µM in [9]; > 1000 µM at Wee1-like protein kinase; 773 µM at CDK6/cyclin D1; > 1000 µM on Angiopoietin-1 receptor. Moreover, the Ki in data set [12] was > 1000 µM; in data set [2], 0.6 µM; in [13], > 1000 µM; in data set [14], > 1000 µM; in data set [15], > 1000 µM; in data set [3] it was 0.01 µM. Further, the Ki is 0.11 µM in data set [4], > 1000 µM in [16] and 18.5 µM in data set [5]. Further, the inhibition result in data set [7] and in data set [11] was “Active” throughout. The Activity entry in the data set with N2a [8] and with N2a [10] was “Non-toxic” in each case.

In the case of `Oc1ccc2oc3ncc(OCc4ccccc4)c(-c4ccccc4)c3c2c1`, the Ki in data set [1] was 5.8 µM; in data set [2], 6.4 µM; in data set [3] it was 2.3 µM; in [4], > 1000 µM; in [5], 36.6 µM.

On to `Cc1cc2oc3ncc(OCc4ccccc4)c(-c4ccccc4)c3c2cc1O`, for which the Ki in [1] was 5.8 µM; in data set [3], 1.3 µM; in data set [4] it was 25.3 µM.

In the case of `COc1ccc2oc3ncc(OCc4ccccc4)c(-c4ccccc4)c3c2c1`, the Ki was 0.02 µM in [1]; > 1000 µM in data set [2]; > 1000 µM in [3]; 26.1 µM in data set [4]; > 1000 µM in data set [5].

Turning to `COc1cnc2oc3ccc(O)cc3c2c1-c1ccccc1`, the Ki in [1] is 14.8 µM; in [2] it was 24 µM; in [3], 5.3 µM; in data set [4], > 1000 µM; in data set [5] it was 93.6 µM.

For `Oc1cc2c(oc3ncc(OCc4ccccc4)c(-c4ccccc4)c32)c2ccccc12`, the Ki in data set [1] is 1.6 µM; in data set [3], 0.09 µM; in [4], 2.1 µM.

For the molecule `Oc1cnc2oc3c4ccccc4c(O)cc3c2c1-c1ccccc1`, the Ki was 0.01 µM in [1], 0.7 µM in data set [3] and 0.07 µM in data set [4].

With `COc1ccc2oc3ncc(O)c(-c4ccccc4)c3c2c1`, the Ki in data set [1] is > 1000 µM; in data set [2], > 1000 µM; in [3], > 1000 µM; in data set [4], > 1000 µM; in data set [5] it was 144 µM.
